# Rows were chosen to be rich in hits. Some 6.8% of all compounds tested hit in one or more screens of this group.
# M1 antagonist: M1 muscarinic receptor (rat) antagonism | P08482 | CHO-M1 cells, Fluo-4 calcium, ACh EC80 antagonist mode; hits give low values | B-score at 10 µM | hit rate 3.4% among 64,000 | AID 628;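 active = calcium fluorescence response, raw or row-and-column corrected B-score, differing from the plate sample mean either way at a set confidence level, mostly lower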
# Target sequence (P08482 whole entry, looked up): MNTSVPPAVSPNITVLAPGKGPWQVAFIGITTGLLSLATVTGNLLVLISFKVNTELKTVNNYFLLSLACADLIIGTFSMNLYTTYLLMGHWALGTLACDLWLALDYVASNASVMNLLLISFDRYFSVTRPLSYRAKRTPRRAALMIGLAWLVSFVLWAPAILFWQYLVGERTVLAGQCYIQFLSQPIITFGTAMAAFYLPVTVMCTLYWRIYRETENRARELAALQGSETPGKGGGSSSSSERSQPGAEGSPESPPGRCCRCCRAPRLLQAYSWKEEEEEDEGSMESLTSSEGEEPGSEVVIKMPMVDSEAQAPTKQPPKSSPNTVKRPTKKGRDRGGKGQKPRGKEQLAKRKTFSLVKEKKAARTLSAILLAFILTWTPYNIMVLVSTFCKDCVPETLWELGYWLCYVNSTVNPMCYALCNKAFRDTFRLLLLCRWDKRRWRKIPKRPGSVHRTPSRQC
# HER2 expr 66K: inhibitors of human Her2 kinase expression; HER2 level % of control, % at 10 µM; P04626; AID 645; hit rate 0.69% among 65,000; SKBR-3 HER2 protein level, AlphaScreen, 18-24 h; hits give low values;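 active = HER2 level under 5% of the carrier-only control; inconclusive = no clear call, values can overlap the other calls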;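 also: 100% = DMSO carrier and 0% = 500 nM PU-H71 HSP90 inhibitor; lower value means stronger loss of Her2 protein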
# MKP-1 inh: human dual specificity phosphatase 1 inhibition. hit rate 0.15% among 65,000. recombinant MKP-1, OMFP hydrolysis fluorescence. inhibition, %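 (compounds tested at a single concentration somewhere between 10 and 100 µM)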;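 active = inhibition above about 50%, limit read from the data; inconclusive = inhibition over screen mean plus 3 SD, below that limit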;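 also: 0% = DMSO max control wells and 100% = wells with enzyme stopped by NaOH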
# Cdc25B block: human M-phase inducer phosphatase 2 inhibition; inhibition, %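 (compounds tested at 10 µM final in the well)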; recombinant Cdc25B, OMFP fluorescence Ex485/Em525; P30305; hit rate 0.1% among 65,000; AID 368; in the data active = inhibition above about 50%
# HEK293 NFkB inh: inhibitors of the PMA/ionomycin-induced NF-kB reporter in HEK293 cells | HEK-293 NF-kB luciferase reporter, luminescence | inhibition, % at 3 µM | hit rate 0.21% among 62,000;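 active = inhibition above the mean of all tested compounds plus 3 SD, cut at about 40% in these data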;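 also: 0% = stimulated DMSO wells and 100% = 10 µM reference inhibitor 5653914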
#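 System – HEK-293 cells with stable firefly luciferase reporter driven by four HIV NF-kB elements · Doses – one dose, 3 µM · Schedule – 1 h compound pre-incubation, 16 h PMA/ionomycin at 37 °C · Technique – luminescence from luciferase substrate reagent · Measure – percent inhibition normalized per plate to DMSO and reference-inhibitor controls · Replicates – tested once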
# M1 ag: M1 muscarinic receptor agonism; CHO-M1 cells, Fluo-4 calcium fluorescence, agonist mode; hits give high values; hit rate 3% among 64,000; B-score at 10 µM;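 active = fluorescence rise, raw or as B-score row- and column-corrected plate score, outside the 99.7% band of its plate's samples, either direction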
# M1 ag confirm: rat M1 muscarinic agonism, confirmation. shares compounds with M1 ag. CHO-M1 cells, Fluo-4 calcium fluorescence, agonist mode; actives lie on both sides. fluorescence change (max-min) at 10 µM. hit rate 19% among 1,700. AID 1488;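 active = fluorescence change differs from the solvent-only DMSO control mean at a set confidence level in both duplicate runs; inconclusive = differs from solvent-only control mean in just one of two runs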;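 also: an EC20 dose of acetylcholine follows compound addition during the same imaging run; raw fluorescence intensity difference in instrument units with no normalization to controls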
# M4 agonist ctr: activates rat M4 receptor in counter-screen for M1 agonists | shares compounds with M1 ag | fluorescence change (max-min) at 10 µM | CHO M4/Gqi5 cells, Fluo-4 calcium fluorescence, agonist mode; actives lie on both sides | hit rate 9% among 1,700;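 active = fluorescence change differing from the plate's solvent-only control wells at 99.7% confidence in both duplicates, whether higher or lower; inconclusive = differs from solvent controls in only one of two duplicates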
# An asterisk follows results filed as active; ? = inconclusive; · = not tested or not shown.
SMILES,M1 antagonist,HER2 expr 66K,MKP-1 inh,Cdc25B block,HEK293 NFkB inh,M1 ag,M1 ag confirm,M4 agonist ctr
C1=CN2CCC1C(c1ccccc1)C2 (configuration not stated),-8*,151,6,-12,17,44*,428*,7.6
NC(=O)Cn1nnc(-c2ccc(C(F)(F)F)cc2)n1,0.53,116,10,-8,14,-1.9,·,·
O=S(=O)(NCc1ccccc1)c1ccc2c(c1)OCCO2,0.78,118,3,-39,10,7.4*,-4.6,-9.4
O=C(CSc1nc2cc(Cl)ccc2s1)N1CCN(C(=O)c2ccco2)CC1,-0.45,55,16,-17,12,-0.8,·,·
Cc1ccc(Nc2nc(N)nc(CSc3nnc(-c4ccncc4)o3)n2)cc1,0,106,0,-8,6,-0.28,·,·
COc1ccc(C2=CC(c3c(C)nn(-c4ccccc4)c3Cl)n3nnnc3N2)cc1OC (configuration not stated),1.8,44,41,4,0,5.5*,38,8.5
CNC(=O)C1CC(=O)N(Cc2ccccc2)C(=Nc2ccc(OC)cc2)S1 (configuration not stated),-0.82,90,-16,18,·,10*,?,?
O=C(CCCCCn1c(=O)[nH]c2ccccc2c1=O)N1CCN(Cc2ccc3c(c2)OCO3)CC1,-1.3,103,30,-14,21,3.7*,-13,-35
O=C(c1c(F)c(F)c(F)c(F)c1F)N1CCN(c2cccc(C(F)(F)F)c2)CC1,-1.4,103,11,1,6,0.0063,·,·
Cc1ccc(C2N(c3ccc(Cl)c(Cl)c3)C(=O)C3CCCN32)o1 (configuration not stated),-0.017,89,3,2,6,6.7*,?,-36
O=C(CN1CCN(C2CCCCC2)CC1)NCCC1=CCCCC1,-0.37,93,12,-5,7,13*,94*,-46
O=C(c1cc2ccccc2o1)c1cccs1,0.87,59,7,3,-9,0.037,·,·
Brc1cccc(-c2nnc3n2CCCCC3)c1,-0.21,91,-6,6,25,-0.28,·,·
CCCCOc1ccc(OCCCC)c2c1NC1(N2)C(=O)N(C(C)=O)c2ccccc21,-0.37,93,9,0,10,0.068,·,·
Cc1nn(C)c(C)c1NC(=O)c1ccc(S(=O)(=O)N(C)C)cc1,-0.72,96,-1,-12,6,-0.56,·,·
COC(=O)[C@@H](NC(=O)NCc1ccccc1Cl)C(C)C,-0.61,106,-29,-3,2,0.89,·,·
CN(CC1CCCO1)S(=O)(=O)c1ccc(C(=O)Nc2nc(-c3ccccn3)cs2)cc1 (configuration not stated),0.014,79,7,-16,12,9.6*,-12,-32
COC(=O)C(C)Oc1ccc2c3c(c(=O)oc2c1)CCCCC3 (configuration not stated),-0.14,102,-7,-10,5,0.14,·,·
O=C(CCC1CCCCC1)N1CCN(Cc2ccc3c(c2)OCO3)CC1,-0.75,64,-9,-5,10,6.1*,-12,?
CCOC(=O)N1CCN(S(=O)(=O)c2ccc(C)cc2)C1c1ccccc1 (configuration not stated),-0.46,196,3,-18,1,3.2*,-6.5,-14
O=C1c2ccccc2N2C(=O)c3ccccc3C2N1Cc1ccco1 (configuration not stated),-0.78,85,5,-2,13,5.3*,0.65,-28
O=C1c2ccccc2C(=O)N1CCc1nc2ccccc2c(=O)n1Cc1ccco1,-1.4,96,-4,-2,3,9.4*,-14,-14
Cc1cccc2cc(CN(Cc3ccc(F)cc3)C(=O)N(C)C)c3nnnn3c12,-2.1,105,-10,-5,1,6.2*,?,-21
CC(C)c1cc(=O)oc2c3c4c(cc12)CCCN4CCC3,-0.15,59,10,-6,22,106*,612*,614*
O=C(CCCn1c(=S)[nH]c2cc3c(cc2c1=O)OCO3)N1CCN(c2ccc(Cl)cc2)CC1,-0.51,89,33,-12,21,0.13,·,·
SMILES,M1 antagonist,HER2 expr 66K,MKP-1 inh,Cdc25B block,HEK293 NFkB inh,M1 ag,M1 ag confirm,M4 agonist ctr
COc1ccc(-c2ccc(-c3noc(C4CCCCC4)n3)c(OC)n2)cc1,-1.1,141,-6,-7,-3,3.9*,-11,?
Cn1nc(C(=O)N2CCN(S(=O)(=O)c3ccccc3)CC2)c2ccccc2c1=O,-0.3,94,9,-9,4,-0.07,·,·
COCCn1nnnc1C(c1ccc(O)c(OC)c1)N1CCc2ccccc2C1 (configuration not stated),0.0035,70,?,0,16,4*,-10,-28
CCCCC(=O)Nc1ccc2oc(-c3ccncc3)nc2c1,0.098,111,1,1,-1,2.5*,?,-49
Cc1csc(NC(=O)c2sc3nc(-c4cccs4)ccc3c2N)n1,-1.3,58,29,2,54*,54*,?,?
Cc1cc(C(=O)CSc2nnc(-c3ccccc3)n2Cc2ccc3c(c2)OCO3)c(C)n1C,0.19,87,0,2,4,-0.085,·,·
COc1ccc(S(=O)(=O)Cc2ccc(C(=O)N3CCN(c4cccc(C)c4)C(C)C3)o2)cc1 (configuration not stated),-1.4,63,6,-10,9,3.4*,?,-35
Cc1nnc(SCc2ccc(Cl)cc2)n1CC1CCCO1 (configuration not stated),0.91,134,20,-7,21,-0.058,·,·
COc1ccc(C2C(C(=O)N3CCN(c4ccccc4)CC3)c3ccccc3C(=O)N2C)cc1 (configuration not stated),-0.25,172,·,·,0,3.2,·,·
Cc1ccc(C)c(N2CCN(Cc3nnnn3C3CCCCC3)CC2)c1,0.0041,104,3,-11,9,10*,-6.4,-24
Cn1nnnc1SCCNC/C=C/c1ccccc1,-0.14,123,2,-4,14,-0.52,·,·
COC(=O)C1=C(C)Nc2ncnn2C1c1ccc(C)o1 (configuration not stated),0.96,69,-8,-21,11,8.3*,-31,-44
COC(=O)CSc1nnc(-c2ccncc2)n1N,1.9,80,-5,-9,13,4.5*,?,-46
COc1ccc(N=C(C)C2=C(O)COC2=O)cc1,0.8,108,1,-9,-1,0.66,·,·
Cc1ccnc(SCCn2c(N3CCN(C)CC3)nc3c2c(=O)[nH]c(=O)n3C)n1,1.3,128,-7,3,10,0.69,·,·

# Source: PubChem (several laboratories)
